Measurements: ChEMBL document CHEMBL3352816, “Synthesis and antiproliferative activity of imidazo[2,1-b][1,3,4]thiadiazole derivatives” (Bioorg Med Chem Lett, 2014)
Calls of active or inactive are those of the source. No cut-off for these calls is given here.

Assays:
[1] = Growth inhibition of human Renal cancer cells; format: functional; settings: Cancer cell lines
[2] = Growth inhibition of human Leukemia cells; format: functional; settings: for GI50 / TGI: Leukemia cell
[3] = Growth inhibition of human Prostate cancer cells; format: functional; settings: Cancer cell lines
[4] = Growth inhibition of human Colon cancer cells; format: functional; settings: Cancer cell lines; for CC50: read-out: LC50 (the source's name)
[5] = Growth inhibition of human NSCLC cells; format: functional
[6] = Growth inhibition of human Ovarian cancer cells; format: functional; settings: Cancer cell lines
[7] = Growth inhibition of human CNS cancer cells; format: functional; settings: Cancer cell lines
[8] = Growth inhibition of human Melanoma cells; format: functional; settings: Melanoma cell
[9] = Growth inhibition of human Breast cancer cells; format: functional; settings: Cancer cell lines
[10] = system: K562; test: Cytotoxicity against human K562 cells assessed as reduction in cell viability at 10 to 250 uM after 24 to 72 hrs by trypan blue exclusion assay; format: functional, cell-based
How it was run: (§1)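 Reh, K562 and Nalm6 leukemic cells were treated with 10, 50, 100 and 250 µM or with 0.1, 0.5, 1, 5 and 10 µM (compounds dissolved in DMSO). Viability was scored by trypan blue after 24, 48 and 72 h. DMSO-treated cells served as vehicle control.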

[11] = system: REH; test: Cytotoxicity against human REH cells assessed as reduction in cell viability at 10 to 250 uM after 24 to 72 hrs by trypan blue exclusion assay; format: functional, cell-based; how it was run: as §1
[12] = system: REH; test: Cytotoxicity against human REH cells assessed as reduction in cell viability at 100 to 250 uM after 48 to 72 hrs by MTT assay; format: functional, cell-based
How it was run: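 MTT viability read-out in leukemic cells treated with 10, 50, 100 and 250 µM or with 0.1, 0.5, 1, 5 and 10 µM. Cells harvested after 48 and 72 h. Compounds dissolved in DMSO.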

[13] = system: NALM-6; test: Cytotoxicity against human NALM6 cells assessed as reduction in cell viability at 10 to 250 uM after 24 to 72 hrs by trypan blue exclusion assay; format: functional, cell-based; how it was run: as §1

Row | SMILES | GI50 [1] [µM] | TGI [1] [µM] | GI50 [2] [µM] | TGI [2] [µM] | GI50 [3] [µM] | TGI [3] [µM] | GI50 [4] [µM] | TGI [4] [µM] | GI50 [5] [µM] | LC50 (concentration killing 50% of cells) [5] [µM] | TGI [5] [µM] | GI50 [6] [µM] | TGI [6] [µM] | GI50 [7] [µM] | TGI [7] [µM] | GI50 [8] [µM] | TGI [8] [µM] | GI50 [9] [µM] | TGI [9] [µM] | further results
1 | N#CSc1c(-c2ccccc2)nc2sc(Cc3ccccc3)nn12 | 15.1 | 70.8 | 13.5 | 57.5 | 15.5 | 40.7 | 11.2 | 91.2 | 6 | 97.7 | 75.9 | 9.8 | 79.4 | 4.4 | 77.6 | 20.9 | 85.1 | 7.4 | 75.9 | LC50 [1]: 95.5 µM; LC50 [6]: 97.7 µM
2 | CO[C@H]1/C=C/O[C@@]2(C)Oc3c(C)c(O)c4c(O)c(cc(O)c4c3C2=O)NC(=O)/C(C)=C\C=C\[C@H](C)[C@H](O)[C@@H](C)[C@@H](O)[C@@H](C)[C@H](OC(C)=O)[C@@H]1C [RIFAMYCIN] | 15.9 | – | 3.2 | – | 10 | – | 10 | – | 14.5 | – | – | 18.6 | – | 21.4 | – | 15.5 | – | 16.6 | – | –
3 | O=Cc1c(-c2ccc([N+](=O)[O-])cc2)nc2sc(Cc3ccccc3)nn12 | 3.7 | 58.9 | 5.9 | 26.3 | 3 | 50.1 | 3.1 | 31.6 | 2.9 | 95.5 | 45.7 | 4.1 | 39.8 | 2.9 | 26.9 | 3.7 | 42.7 | 2.8 | 26.3 | LC50 (concentration causing 50% net cell kill) [2]: 69.2 µM; CC50 [4]: 85.1 µM; LC50 [7]: 83.2 µM; LC50 [9]: 83.2 µM
4 | O=[N+]([O-])c1ccc(-c2nc3sc(Cc4ccccc4)nn3c2Br)cc1 | 3.7 | 64.6 | 69.2 | – | 42.7 | – | 52.5 | 83.2 | 12.6 | – | 56.2 | 6.3 | 83.2 | 3.4 | 47.9 | 40.7 | – | 17.4 | 79.4 | –
5 | Clc1ccc(-c2cn3nc(Cc4ccccc4)sc3n2)cc1 | 2.6 | 5.9 | 2.1 | 23.4 | 2.9 | 8.1 | 2.2 | 5.3 | 7.6 | 57.5 | 20.9 | 4.6 | 10.5 | 5 | 13.8 | 3.7 | 8.9 | 4 | 12 | Activity [10]: Active; LC50 [1]: 15.1 µM; LC50 (concentration causing 50% net cell kill) [2]: 95.5 µM; CC50 ([3]; read-out: LC50 (the source's name)): 23.4 µM; Activity [11]: Active; Activity [12]: Active; CC50 [4]: 14.1 µM; LC50 [6]: 30.9 µM; LC50 [7]: 34.7 µM; LC50 [8]: 21.9 µM; LC50 [9]: 49 µM; Activity [13]: Active
6 | O=Cc1c(-c2ccc(F)cc2)nc2sc(CCC3CCCCC3)nn12 | 14.1 | 93.3 | 10.2 | 70.8 | 7.4 | – | 5.9 | 63.1 | 13.2 | – | 75.9 | 12.3 | 97.7 | 7.1 | 67.6 | 21.9 | 87.1 | 11.8 | 61.7 | –
7 | COc1ccc(-c2nc3sc(Cc4ccccc4)nn3c2SC#N)cc1 | 7.9 | 70.8 | 3.6 | 72.4 | – | – | 4.1 | 61.7 | 4.6 | 83.2 | 52.5 | 5.6 | 56.2 | 3.9 | 55 | 5.8 | 77.6 | 4.8 | 60.3 | LC50 [8]: 89.1 µM
